Data reported in publication PMC9669183 (British journal of pharmacology, 2022).
Values joined by “and” are separate entries in the source; they are usually repeats but may differ in a detail not shown here. Equal entries are not always repeated. Where two headings read alike, the source gives them in different places.

Columns and labels:
[1] = target: T1, α1β3γ2L GABAAR (Homo sapiens, UniProt P14867+P18507+P28472); assay type: binding; conditions: for direct effect on fluorescence from α1β3γ2L-bound Gzn-OG (orthosteric site): 3-100 μM α7-PAM, no GABA
[2] = target: T2, α1β2γ2L GABAAR (Rattus norvegicus, UniProt P18508+P62813+P63138, INS375LLRMFSFK); assay: Direct activation, two-electrode voltage clamp in Xenopus oocytes; assay type: cell-based; conditions: 50 μM α7-PAM; n=5 oocytes/drug; mean±SEM
[3] = target: T2, α1β2γ2L GABAAR; assay type: cell-based; conditions: for potentiation of the response to low GABA (% of control): 50 μM α7-PAM, 2-5 μM GABA (PA<0.10), 100% = no effect, mean±SEM; for free energy change (ΔG) towards stabilizing the active state: co-agonist concerted transition model
[4] = target: T2, α1β2γ2L GABAAR; assay: Modulation of steady-state response to saturating GABA, Xenopus oocytes; assay type: cell-based; conditions: 50 μM α7-PAM; 1 mM GABA
[5] = target: T2, α1β2γ2L GABAAR; assay: Drug combination; assay type: cell-based; conditions: for observed PA in the presence of R(+)-etomidate+α7-PAM / predicted PA for R(+)-etomidate+α7-PAM, distinct site model / predicted PA for R(+)-etomidate+α7-PAM, same site model: 50 μM α7-PAM
[6] = target: T2, α1β2γ2L GABAAR; assay: Potentiation of receptors activated by allosteric agonists; assay type: cell-based; conditions: for potentiation of currents elicited by propofol (% of control) / potentiation of the response to phenobarbital (% of control) / potentiation of the peak response to R(+)-etomidate (% of control): 50 μM α7-PAM; for potentiation of the response to phenobarbital (% of control): 1 mM phenobarbital, n=5
[7] = target: α1(Q241L)β2γ2L GABAAR (Rattus norvegicus, UniProt P18508+P62813+P63138, INS375LLRMFSFK/Q268L); assay: Potentiation of low GABA response, mutant receptor in oocytes; assay type: cell-based; conditions: 50 μM; low GABA PA<0.10; mean±SEM
[8] = target: α1β2(N265M)γ2L GABAAR (Rattus norvegicus, UniProt P18508+P62813+P63138, INS375LLRMFSFK/N289M); assay: as above; assay type: cell-based; conditions: 50 μM; low GABA PA<0.10; mean±SEM
[9] = target: α1β2(M286W)γ2L GABAAR (Rattus norvegicus, UniProt P18508+P62813+P63138, INS375LLRMFSFK/M310W); assay: as above; assay type: cell-based; conditions: 50 μM; low GABA PA<0.10; mean±SEM
[10] = target: α1(L232C)β2γ2L GABAAR (Rattus norvegicus, UniProt P18508+P62813+P63138, INS375LLRMFSFK/L258C); assay: as above; assay type: cell-based; conditions: 50 μM; low GABA PA<0.10; mean±SEM
[11] = target: α1(M236C)β2γ2L GABAAR (Rattus norvegicus, UniProt P18508+P62813+P63138, INS375LLRMFSFK/M262C); assay: as above; assay type: cell-based; conditions: 50 μM; low GABA PA<0.10; mean±SEM
[12] = target: α1(A291W)β2γ2L GABAAR (Rattus norvegicus, UniProt P18508+P62813+P63138, A317W/INS375LLRMFSFK); assay: as above; assay type: cell-based; conditions: 50 μM; low GABA PA<0.10; mean±SEM
[13] = target: α1β2γ2L(S280C) GABAAR (Rattus norvegicus, UniProt P18508+P62813+P63138, INS375LLRMFSFK/S318C); assay: as above; assay type: cell-based; conditions: 50 μM; low GABA PA<0.10; mean±SEM
[14] = target: α1β2γ2L(I242C) GABAAR (Rattus norvegicus, UniProt P18508+P62813+P63138, I280C/INS375LLRMFSFK); assay: as above; assay type: cell-based; conditions: 50 μM; low GABA PA<0.10; mean±SEM
[15] = target: α1β2γ2L(L246C) GABAAR (Rattus norvegicus, UniProt P18508+P62813+P63138, INS375LLRMFSFK/L284C); assay: as above; assay type: cell-based; conditions: 50 μM; low GABA PA<0.10; mean±SEM
[16] = target: T1, α1β3γ2L GABAAR; assay: Potentiation of low GABA response, oocytes; assay type: cell-based; conditions: 50 μM; low GABA PA<0.10; mean±SEM
[17] = target: α1β3(M227C)γ2L GABAAR (Homo sapiens, UniProt P14867+P18507+P28472, M252C); assay: Potentiation of low GABA response, mutant receptor in oocytes; assay type: cell-based; conditions: 50 μM; low GABA PA<0.10; mean±SEM
[18] = target: α1β3(L231C)γ2L GABAAR (Homo sapiens, UniProt P14867+P18507+P28472, L256C); assay: as above; assay type: cell-based; conditions: 50 μM; low GABA PA<0.10; mean±SEM
[19] = target: α4β2δ GABAA receptor (Homo sapiens, UniProt O14764+P47870+P48169); assay: Effect on α4β2δ receptor during long drug applications, oocytes; assay type: cell-based
Sequence of α4β2δ GABAA receptor (P48169 36-554): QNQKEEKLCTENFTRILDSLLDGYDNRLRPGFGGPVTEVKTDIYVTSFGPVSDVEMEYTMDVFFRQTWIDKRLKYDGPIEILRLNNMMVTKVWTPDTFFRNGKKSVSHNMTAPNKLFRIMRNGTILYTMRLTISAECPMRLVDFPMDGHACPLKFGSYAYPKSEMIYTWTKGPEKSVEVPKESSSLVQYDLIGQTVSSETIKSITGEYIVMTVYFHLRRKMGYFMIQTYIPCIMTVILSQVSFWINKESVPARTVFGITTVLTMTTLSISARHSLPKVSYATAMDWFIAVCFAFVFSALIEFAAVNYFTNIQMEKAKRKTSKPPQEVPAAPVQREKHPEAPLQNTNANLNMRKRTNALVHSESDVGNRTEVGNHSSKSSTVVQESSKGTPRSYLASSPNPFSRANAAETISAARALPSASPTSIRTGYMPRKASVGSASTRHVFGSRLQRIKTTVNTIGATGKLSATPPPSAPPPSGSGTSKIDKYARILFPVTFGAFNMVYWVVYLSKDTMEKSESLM
Sequence of α4β2δ GABAA receptor (P47870 25-512 limits assumed): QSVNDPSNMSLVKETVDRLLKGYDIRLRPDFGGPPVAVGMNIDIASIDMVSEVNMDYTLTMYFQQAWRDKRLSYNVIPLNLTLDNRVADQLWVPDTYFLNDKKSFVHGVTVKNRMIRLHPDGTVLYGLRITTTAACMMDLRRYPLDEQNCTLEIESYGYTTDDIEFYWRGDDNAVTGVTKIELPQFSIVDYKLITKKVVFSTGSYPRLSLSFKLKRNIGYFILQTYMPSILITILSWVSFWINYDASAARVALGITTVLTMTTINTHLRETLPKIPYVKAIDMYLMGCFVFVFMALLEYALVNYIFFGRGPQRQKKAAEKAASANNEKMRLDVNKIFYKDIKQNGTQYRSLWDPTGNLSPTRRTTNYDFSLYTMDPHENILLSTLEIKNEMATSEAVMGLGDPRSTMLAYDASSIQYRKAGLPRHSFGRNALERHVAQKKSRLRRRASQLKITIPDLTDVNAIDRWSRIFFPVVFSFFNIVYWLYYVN
Sequence of α4β2δ GABAA receptor (O14764 25-452): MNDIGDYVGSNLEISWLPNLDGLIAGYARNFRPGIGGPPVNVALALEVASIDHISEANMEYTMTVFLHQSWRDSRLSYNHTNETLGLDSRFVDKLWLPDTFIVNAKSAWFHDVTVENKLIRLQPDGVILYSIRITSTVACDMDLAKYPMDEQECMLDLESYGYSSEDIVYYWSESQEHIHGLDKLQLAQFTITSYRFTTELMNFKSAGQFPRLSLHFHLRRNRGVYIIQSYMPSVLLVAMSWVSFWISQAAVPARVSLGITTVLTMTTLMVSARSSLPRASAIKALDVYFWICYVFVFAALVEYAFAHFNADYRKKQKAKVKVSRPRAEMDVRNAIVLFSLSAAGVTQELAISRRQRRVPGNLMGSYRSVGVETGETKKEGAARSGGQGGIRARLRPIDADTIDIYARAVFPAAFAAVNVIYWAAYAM
In short: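 Human α4β2δ GABAA receptors were expressed in Xenopus laevis oocytes by injecting 3.5-6 ng total cRNA per oocyte. Oocytes were held 1-2 days in ND96 (pH 7.4) with Na pyruvate and antibiotics. Currents were recorded by two-electrode voltage clamp.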

[20] = tested on: binary αβ GABAA receptors (α1β2, α1β3); assay: Potentiation of binary αβ receptors compared with ternary αβγ, oocytes; assay type: cell-based
[21] = tested on: α4β2 nicotinic receptor; conditions: at high μM concentrations; ref Arias et al., 2011; Timmermann et al., 2007; cited from earlier work
[22] = tested on: α3β4 nicotinic receptor; conditions: at high μM concentrations; ref Arias et al., 2011; Timmermann et al., 2007; cited from earlier work
[23] = 0.5 μM GABA+20 μM NS-1738+25 μM PAM-2
[24] = c 0.804, KR,PNU-120596 constrained to 10 μM
[25] = c 0.804, KR,PNU-120596 constrained to 50 μM
[26] = c 0.804, KR,PNU-120596 constrained to 100 μM

| SMILES | decrease in GABA Ki between 0 (control) and 100 μM α7-PAM [1] [fold] | direct effect on fluorescence from α1β3γ2L-bound Gzn-OG (orthosteric site) [1] | direct activation: response as % of the peak response to 1 mM GABA+50 μM propofol [2] [%] | potentiation of the response to low GABA (% of control) [3] | free energy change (ΔG) towards stabilizing the active state [3] | steady-state response to saturating GABA in presence of α7-PAM (% of control) [4] | observed PA in the presence of R(+)-etomidate+α7-PAM [5] | predicted PA for R(+)-etomidate+α7-PAM, distinct site model [5] | predicted PA for R(+)-etomidate+α7-PAM, same site model [5] | potentiation of currents elicited by propofol (% of control) ([6]; 10 μM propofol) | potentiation of the response to phenobarbital (% of control) [6] | potentiation of the peak response to R(+)-etomidate (% of control) ([6]; 2-4 μM R(+)-etomidate) | Potentiation (% of control), α1(Q241L)β2γ2L [7] | Potentiation (% of control), α1β2(N265M)γ2L [8] | Potentiation (% of control), α1β2(M286W)γ2L [9] | Potentiation (% of control), α1(L232C)β2γ2L [10] | Potentiation (% of control), α1(M236C)β2γ2L [11] | Potentiation (% of control), α1(A291W)β2γ2L [12] | Potentiation (% of control), α1β2γ2L(S280C) [13] | Potentiation (% of control), α1β2γ2L(I242C) [14] | also measured |
| --- | --- | --- | --- | --- | --- | --- | --- | --- | --- | --- | --- | --- | --- | --- | --- | --- | --- | --- | --- | --- | --- |
| O=C(Nc1cc(Cl)ccc1O)Nc1cc(C(F)(F)F)ccc1Cl [NS-1738, N-(5-Cl-2-hydroxyphenyl)-N’-[2-Cl-5-(trifluoromethyl)phenyl]-urea] | 25 | do not modify fluorescence | 0.86±0.51 | 383±38 % of control | -1.29 kcal/mol | 44±8 % of control | 0.068±0.022 | 0.253±0.055 | 0.007±0.002 | 145±11 % of control | 431±52 % of control | 125±8 % of control | 491 ± 45% of control | 426 ± 61% of control | 613 ±91% % of control | 357 ± 55% of control | 181 ± 15% % of control | 199 ± 22% % of control | 344 ± 60% of control | 376 ±35% of control | PA of response to GABA+NS-1738 ([5]; 0.5 μM GABA+20 μM NS-1738): 0.153±0.043; PA of response to low GABA+NS-1738 ([5]; 0.1-0.5 μM GABA+10 μM NS-1738, 5 oocytes): 0.084±0.028; Potentiation (% of control), α1β2γ2L(L246C) [15]: 262 ± 25% of control; Potentiation (% of control), α1β3γ2L [16]: 301 ± 12% of control; Potentiation (% of control), α1β3(M227C)γ2L [17]: 322 ± 40% of control; Potentiation (% of control), α1β3(L231C)γ2L [18]: 217 ± 36% of control; effect on the α4β2δ receptor [19]: inhibited; magnitude of potentiation in binary αβ vs ternary αβγ receptors [20]: similar; effect on the heteromeric α4β2 nicotinic receptor [21]: inhibit; effect on the heteromeric α3β4 nicotinic receptor [22]: inhibit |
| Cc1ccc(NC(=O)/C=C/c2ccco2)cc1 [PAM-2, (E)-3-(furan-2-yl)-N-(p-tolyl)-acrylamide] | 3.8 | do not modify fluorescence | 0.70±0.19 | 300 ± 43 % of control | -0.76 kcal/mol | 70±4 % of control | 0.050±0.013 | 0.097±0.030 | 0.008±0.002 | 123±9 % of control | 103±6 % of control | 140±17 % of control | 382 ± 29% of control | 124 ± 6% % of control | 181 ± 12% % of control | 197 ± 8% % of control | 176 ± 11% % of control | 130 ± 7% % of control | 233 ± 16% of control | 189 ± 11% % of control | EC50 [3]: 26 ± 8 µM; Kd [3]: 24.8 ± 10.5 µM; calculated PA for GABA+NS-1738+PAM-2, distinct site model [5, 23]: 0.267±0.065; calculated PA for GABA+NS-1738+PAM-2, same site model [5, 23]: 0.146±0.043; observed PA of response to GABA+NS-1738+PAM-2 [5, 23]: 0.158±0.044; Potentiation (% of control), α1β2γ2L(L246C) [15]: 147 ± 7% % of control; Potentiation (% of control), α1β3γ2L [16]: 176 ± 12% % of control; Potentiation (% of control), α1β3(M227C)γ2L [17]: 163 ± 12% of control; Potentiation (% of control), α1β3(L231C)γ2L [18]: 153 ± 11% of control; effect on the α4β2δ receptor [19]: inhibited; magnitude of potentiation in binary αβ vs ternary αβγ receptors [20]: similar; effect on the heteromeric α4β2 nicotinic receptor [21]: inhibit; effect on the heteromeric α3β4 nicotinic receptor [22]: inhibit |
| CC(C)c1cccc(C(C)C)c1O [propofol] |  |  |  |  |  |  |  |  |  |  |  |  |  |  |  |  |  |  |  |  | PA of currents elicited by propofol alone ([6]; 10 μM propofol): 0.06-0.07 |
| COc1cc(OC)c(NC(=O)Nc2cc(C)on2)cc1Cl [PNU-120596, N-(5-Cl-2,4-dimethoxyphenyl)-N’-(5-methyl-3-isoxazolyl)-urea] |  | do not modify fluorescence | 0.38±0.09 | 133±11 % of control | -0.26 ± 0.04 kcal/mol and -0.26 kcal/mol | 90±2 % of control |  |  |  |  |  |  |  |  |  |  |  |  |  |  | shift in GABA F/Fo curves ([1]; 3-10 μM α7-PAM): Leftward shift; potentiation EC50 (Hill equation) ([3]; coapplied with low GABA (PA=0.05-0.13)): the fits did not converge; PA of response to low GABA+NS-1738 with PNU-120596 coapplied ([5]; 0.1-0.5 μM GABA+10 μM NS-1738+50 μM PNU-120596, 5 oocytes): 0.074±0.024; predicted PA for GABA+NS-1738+PNU-120596, distinct site model [5, 24]: 0.114; predicted PA for GABA+NS-1738+PNU-120596, same site model [5, 24]: 0.047; predicted PA for GABA+NS-1738+PNU-120596, distinct site model [5, 25]: 0.103; predicted PA for GABA+NS-1738+PNU-120596, same site model [5, 25]: 0.065; predicted PA for GABA+NS-1738+PNU-120596, distinct site model [5, 26]: 0.097; predicted PA for GABA+NS-1738+PNU-120596, same site model [5, 26]: 0.073 |
| CCOC(=O)c1cncn1[C@H](C)c1ccccc1 [R(+)-etomidate, R-1-(1-ethylphenyl)imidazole-5-ethyl ester] |  |  |  |  |  |  |  |  |  |  |  |  |  |  |  |  |  |  |  |  | PA of response to R(+)-etomidate alone ([6]; 2-4 μM R(+)-etomidate): 0.053±0.015 and 0.041±0.013 |
| NCCCC(=O)O [GABA, γ-aminobutyric acid] |  |  |  |  |  |  |  |  |  |  |  |  |  |  |  |  |  |  |  |  | PA of response to GABA alone ([3]; 2-5 μM GABA (EC6-7)): 0.05-0.06; PA of response to GABA alone ([5]; 0.5 μM GABA, n=5): 0.039±0.013 |
